Consider one molecule from PMC11134322 (RSC Advances, 2024).

What all share (assay type): cell-based
Data set [1] concerns LPS-induced IL-6 release in RAW264.7 cells. In words: Inhibition of LPS-induced IL-6 production, ELISA. The note with it: Mus musculus, RAW264.7, 24 h, read-out: IC50 IL-6. The procedure, abridged:
(§1)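 Log-phase RAW264.7 cells, 4 × 10^5 cells per mL, were grown 24 h before dosing. They received test compound or indomethacin for 30 min, then LPS (0.5 mg L−1) for a further 24 h. IL-6 or TNF-α in the culture medium was measured by commercial ELISA, reading absorbance at 450 nm against a standard curve. IC50 came from dose–response experiments.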
For orientation: An ELISA detects its analyte on a solid surface through an enzyme-linked reagent.

Data set [2] concerns LPS-induced TNF-α release in RAW264.7 cells. The experiment in a line: Inhibition of LPS-induced TNF-α production, ELISA. The note with it: Mus musculus, RAW264.7, 24 h, read-out: IC50 TNF-α. The gist of the method: as §1
Another data set relates to RAW264.7 cells. In words: Cytotoxicity, CCK-8 assay. The note with it: RAW264.7 cells, 24, 48 and 72 h; DEX 27.964 μM, 13b 12.326 μM, 13d 23.684 μM. In general terms: Tetrazolium assays rely on reduction of a dye to a coloured formazan, in cell work by metabolically active cells.
Data set [3] relates to LPS-induced NO release in RAW264.7 cells. The experiment in a line: Inhibition of LPS-induced NO release, Griess reagent test. The note with it: Mus musculus, RAW264.7, 24 h, read-out: IC50 NO. The gist of the method: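 Log-phase RAW264.7 cells were seeded at 4 × 10^5 cells per mL in 96-well plates and grown 24 h. They were pretreated with test compound or indomethacin for 30 min, then stimulated with LPS (0.5 mg L−1) for 24 h more. NO in the supernatant was measured by Griess method and quantified against an NaNO2 standard curve. IC50 came from dose–response experiments.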

SMILES strings stand for the structures.

For orientation: IC50 means the concentration that gives 50% inhibition.

Consider `C[C@@H]1C[C@H]2[C@@H]3CCC4=CC(=O)C=C[C@]4(C)[C@@]3(F)[C@@H](O)C[C@]2(C)[C@@]1(O)C(=O)CO` [DEX, dexamethasone], for which the IC50 came to 0.247 ± 0.073 µM in data set [1], 27.8 ± 0.643 µM in data set [2] and 21.2 ± 0.517 µM in data set [3]. For the same molecule, the “cytotoxicity: cell activity / proliferation versus control (in words)” value in the data set on RAW264.7 cells is recorded as “no discernible change in cell activity”.
